Calls of active or inactive are those of the source. The rule behind the calls is not given here.
How the values were obtained:
Mus musculus [1] = experiment: Antidiabetic activity in KK-Ay diabetic mouse model assessed as reduction in serum insulin level at 1 to 5 mg/kg/day administered via oral gavage once daily for 21 days; type: functional, organism-based
Summary of the method: (§1)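 Male KK-Ay mice (8 weeks old) on high-fat diet with water ad libitum, dosed by gavage once daily for 21 days (1 or 5 mg/kg test; rosiglitazone 10 mg/kg); female C57BL/6J mice as normal controls. Blood collected at study end. Serum lipids, insulin and glucose measured per cited method. ISI calculated from fasting blood glucose and fasting insulin. Mean ± SEM, n = 7-8.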

Mus musculus [2] = experiment: Decrease in serum AST level in KK-Ay diabetic mouse model at 1 to 5 mg/kg/day administered via oral gavage once daily for 21 days; type: functional, organism-based; summary of the method: as §1
Mus musculus [3] = experiment: Antidiabetic activity in KK-Ay diabetic mouse model assessed as reduction in blood glucose level at 5 mg/kg/day administered via oral gavage once daily measured on day 19 at 30 to 60 mins post insulin challenge by insulin tolerance test; type: functional, organism-based
Summary of the method: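 ITT on day 19 of treatment: after 4 h fasting, insulin 0.6 U·kg-1 given intraperitoneally. Glycaemia was sampled from the tail tip before and at set times after injection, and the AUC was computed. Mean ± SEM, n = 8.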

Mus musculus [4] = experiment: Antidiabetic activity in KK-Ay diabetic mouse model assessed as reduction in blood glucose level at 5 mg/kg/day administered via oral gavage once daily for 21 days measured at 30 to 60 mins post glucose challenge by oral glucose tolerance test; type: functional, organism-based
Summary of the method: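 OGTT on day 21 of daily gavage dosing in KK-Ay mice. Blood glucose read at time points including 30 and 60 min, and the AUC was calculated. Mean ± SEM, n = 8.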

Mus musculus [5] = experiment: Hypolipidemic activity in KK-Ay diabetic mouse model assessed as reduction in serum triglyceride level at 1 to 5 mg/kg/day administered via oral gavage once daily for 21 days; type: functional, organism-based; summary of the method: as §1
[6] = Inhibition of baker's yeast alpha-glucosidase using p-nitrophenyl alpha-D-glucopyranoside as substrate preincubated for 10 mins followed by substrate addition measured for 15 mins; parameters: species or system Saccharomyces cerevisiae
Summary of the method: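 Baker's yeast α-glucosidase with pNPG, read at 405 nm. Control contained phosphate buffer in place of compound, and blank contained buffer in place of enzyme.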

Mus musculus [7] = experiment: Acute toxicity in mouse assessed as mortality up to […], po up to 14 days; type: organism-based; settings: in vivo, 336 h
Mus musculus [8] = experiment: Hypoglycemic activity in KK-Ay diabetic mouse model assessed as increase in liver hepatic glycogen level at 1 to 5 mg/kg/day administered via oral gavage once daily for 4 weeks; type: functional, organism-based
Mus musculus [9] = experiment: Antidiabetic activity in KK-Ay diabetic mouse model assessed as reduction in blood glucose level at 1 to 5 mg/kg/day administered via oral gavage once daily for 21 days by oral sucrose tolerance test; type: functional, organism-based
Summary of the method: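 Oral sucrose tolerance test on day 20 of once-daily gavage treatment in high-fat-fed KK-Ay mice. Blood glucose followed over time, and the AUC was calculated. Mean ± SEM, n = 8.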

Mus musculus [10] = experiment: Hypolipidemic activity in KK-Ay diabetic mouse model assessed as reduction in serum LDL-C level at 1 to 5 mg/kg/day administered via oral gavage once daily for 21 days; type: functional, organism-based; summary of the method: as §1
Mus musculus [11] = experiment: Acute toxicity in mouse assessed as convulsion up to […], po up to 14 days; type: organism-based; settings: in vivo, 336 h
Mus musculus [12] = experiment: Antidiabetic activity in KK-Ay diabetic mouse model assessed as reduction in free diet blood glucose level at 1 to 5 mg/kg/day administered via oral gavage once daily measured on day 3 post dose; type: functional, organism-based
Summary of the method: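 Non-fasted (free diet) blood glucose was tracked serially in high-fat-fed KK-Ay mice given daily gavage doses (1 or 5 mg/kg; rosiglitazone 10 mg/kg). Mean ± SEM, n = 8.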

Mus musculus [13] = experiment: Antidiabetic activity in KK-Ay diabetic mouse model assessed as increase in insulin sensitivity index at 1 to 5 mg/kg/day administered via oral gavage once daily for 21 days; type: functional, organism-based; summary of the method: as §1
Mus musculus [14] = experiment: Decrease in lipid droplet accumulation in liver in KK-Ay diabetic mouse model at 5 mg/kg/day administered via oral gavage once daily for 21 days by haematoxylin and eosin staining based microscopic or morphometric method; type: functional, organism-based
Summary of the method: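 At study end, liver and abdominal white adipose tissue were fixed in 10% formaldehyde PBS (pH 7.4), paraffin-embedded, sectioned and stained with haematoxylin/eosin. Sections were assessed by microscopy or morphometry at 20×.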

[15] = molecular target: T1, 3-hydroxy-3-methylglutaryl-coenzyme A reductase (Sus scrofa) (UniProt Q1W675); experiment: Non-competitive inhibition of HMG-CoA reductase in pig liver microsomes using varying levels of HMG-CoA as substrate preincubated for 5 mins followed by NADPH addition measured after 15 mins by Lineweaver-Burk plot analysis
T1 sequence (whole entry): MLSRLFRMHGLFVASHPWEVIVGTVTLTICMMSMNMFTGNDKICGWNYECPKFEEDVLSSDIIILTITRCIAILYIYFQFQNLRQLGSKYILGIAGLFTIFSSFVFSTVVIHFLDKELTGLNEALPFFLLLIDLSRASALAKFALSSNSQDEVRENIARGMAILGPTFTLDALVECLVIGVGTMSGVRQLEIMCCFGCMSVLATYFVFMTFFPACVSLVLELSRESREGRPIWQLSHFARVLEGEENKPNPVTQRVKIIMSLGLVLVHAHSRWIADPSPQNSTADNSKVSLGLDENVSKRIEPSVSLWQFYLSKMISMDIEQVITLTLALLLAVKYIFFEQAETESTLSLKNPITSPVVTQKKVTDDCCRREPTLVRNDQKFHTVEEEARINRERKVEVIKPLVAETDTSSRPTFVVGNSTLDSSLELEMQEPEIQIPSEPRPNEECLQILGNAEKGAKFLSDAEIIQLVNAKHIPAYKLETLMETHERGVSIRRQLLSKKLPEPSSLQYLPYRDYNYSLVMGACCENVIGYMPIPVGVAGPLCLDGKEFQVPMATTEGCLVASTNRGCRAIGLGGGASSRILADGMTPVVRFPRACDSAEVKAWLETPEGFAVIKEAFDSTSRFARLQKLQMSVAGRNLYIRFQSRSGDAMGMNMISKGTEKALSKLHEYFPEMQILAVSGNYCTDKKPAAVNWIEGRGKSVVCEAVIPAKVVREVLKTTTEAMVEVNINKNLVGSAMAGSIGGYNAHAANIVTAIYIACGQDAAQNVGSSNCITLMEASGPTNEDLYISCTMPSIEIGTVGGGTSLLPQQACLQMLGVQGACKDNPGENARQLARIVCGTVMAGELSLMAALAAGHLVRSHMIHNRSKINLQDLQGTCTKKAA
Summary of the method: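 HMG-CoA reductase kinetics: inhibitor at 5 to 20 μM, HMG-CoA at 2, 4, 6 and 8 μM. Initial velocities with and without inhibitor analysed by Lineweaver-Burk double-reciprocal plots.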

[16] = molecular target: Sucrase-isomaltase, intestinal (Rattus norvegicus, UniProt P23739); experiment: Inhibition of sucrase in rat small intestinal mucosa assessed as reduction in glucose production using sucrose as substrate measured after 40 mins by glucose oxidase assay
Summary of the method: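 Rat small intestinal mucosa enzyme. Compound in DMSO mixed with substrate (maltose, sucrose or pNPG) and enzyme in 0.1 M phosphate buffer pH 6.9, incubated 40 min. Glucose released measured by glucose oxidase kit at 550 nm. Blank lacked enzyme, control lacked compound. Percent inhibition calculated from blank-corrected OD.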

Chain of Sucrase-isomaltase, intestinal (P23739 1-1013 limits assumed): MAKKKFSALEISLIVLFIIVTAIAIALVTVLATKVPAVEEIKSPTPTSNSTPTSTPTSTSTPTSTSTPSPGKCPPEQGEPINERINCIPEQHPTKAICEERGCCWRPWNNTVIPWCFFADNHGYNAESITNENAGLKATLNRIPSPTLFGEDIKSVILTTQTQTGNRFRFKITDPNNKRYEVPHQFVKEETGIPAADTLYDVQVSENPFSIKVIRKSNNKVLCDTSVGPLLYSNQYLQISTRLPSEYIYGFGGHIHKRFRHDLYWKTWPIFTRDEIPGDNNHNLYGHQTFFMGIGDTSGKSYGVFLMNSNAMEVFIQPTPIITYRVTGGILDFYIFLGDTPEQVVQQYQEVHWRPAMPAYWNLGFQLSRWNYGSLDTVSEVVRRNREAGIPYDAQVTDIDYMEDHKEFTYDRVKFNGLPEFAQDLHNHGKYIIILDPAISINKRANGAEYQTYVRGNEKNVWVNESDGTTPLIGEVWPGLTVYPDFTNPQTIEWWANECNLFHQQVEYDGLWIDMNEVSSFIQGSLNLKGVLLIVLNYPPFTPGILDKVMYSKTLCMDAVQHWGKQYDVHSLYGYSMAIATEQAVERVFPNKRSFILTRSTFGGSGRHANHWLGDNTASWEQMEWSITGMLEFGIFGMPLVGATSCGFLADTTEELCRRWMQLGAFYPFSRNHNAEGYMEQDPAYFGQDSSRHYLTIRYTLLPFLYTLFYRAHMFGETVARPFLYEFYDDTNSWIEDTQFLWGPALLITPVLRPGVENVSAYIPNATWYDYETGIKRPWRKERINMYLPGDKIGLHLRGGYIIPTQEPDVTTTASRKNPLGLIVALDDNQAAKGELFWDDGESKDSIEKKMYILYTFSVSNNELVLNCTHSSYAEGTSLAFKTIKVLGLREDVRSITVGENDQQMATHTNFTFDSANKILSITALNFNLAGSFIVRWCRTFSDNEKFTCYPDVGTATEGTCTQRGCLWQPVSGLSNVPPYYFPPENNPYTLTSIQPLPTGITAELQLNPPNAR
Chain of Sucrase-isomaltase, intestinal (P23739 1014-1841 limits assumed): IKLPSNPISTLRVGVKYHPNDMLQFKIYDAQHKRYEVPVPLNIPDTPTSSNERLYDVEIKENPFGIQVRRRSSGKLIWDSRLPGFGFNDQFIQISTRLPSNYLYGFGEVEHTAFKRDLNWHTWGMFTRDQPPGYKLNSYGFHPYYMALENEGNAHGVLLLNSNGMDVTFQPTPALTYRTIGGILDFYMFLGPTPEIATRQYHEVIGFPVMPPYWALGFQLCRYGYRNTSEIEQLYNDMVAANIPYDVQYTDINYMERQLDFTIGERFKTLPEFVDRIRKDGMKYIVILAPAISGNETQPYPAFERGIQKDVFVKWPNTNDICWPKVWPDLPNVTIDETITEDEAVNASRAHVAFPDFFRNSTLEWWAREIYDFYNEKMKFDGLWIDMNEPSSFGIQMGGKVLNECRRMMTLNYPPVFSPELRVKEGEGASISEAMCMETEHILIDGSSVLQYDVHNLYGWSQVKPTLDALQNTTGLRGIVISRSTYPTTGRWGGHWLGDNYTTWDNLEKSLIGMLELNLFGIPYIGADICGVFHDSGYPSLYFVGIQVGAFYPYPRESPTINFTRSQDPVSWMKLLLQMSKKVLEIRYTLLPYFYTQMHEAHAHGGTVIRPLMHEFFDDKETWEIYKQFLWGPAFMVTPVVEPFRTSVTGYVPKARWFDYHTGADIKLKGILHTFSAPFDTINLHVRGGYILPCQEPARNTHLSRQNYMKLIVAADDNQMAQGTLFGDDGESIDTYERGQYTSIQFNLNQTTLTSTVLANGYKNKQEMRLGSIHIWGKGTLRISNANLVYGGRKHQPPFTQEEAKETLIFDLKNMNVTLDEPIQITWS

**Q.** What does the source list for `CC(C)=CCC/C(C)=C/CCC1=C[C@H](c2cc(O)ccc2O)OC1=O`?
**A.** Activity (Mus musculus [1]): Active; Activity (Mus musculus [2]): Active; Activity (Mus musculus [3]): Active; Activity (Mus musculus [4]): Active; Activity (Mus musculus [5]): Active; IC50 [6]: 0.3 µM; Activity (Mus musculus [7]): Non-Toxic; Activity (Mus musculus [8]): Active; Activity (Mus musculus [9]): Active; Activity (Mus musculus [10]): Active; Activity (Mus musculus [11]): Non-Toxic; Activity (Mus musculus [12]): Active; Activity (Mus musculus [13]): Active; Activity (Mus musculus [14]): Active; inhibition [15]: Active; IC50 [16]: 67.6 µM
